How the values were obtained:
[1] = target: T1, Carbonyl reductase [NADPH] 1 (Homo sapiens) (UniProt P16152); assay: Binding affinity to human recombinant carbonyl reductase 1 expressed in Escherichia coli assessed as thermal shift by differential scanning fluorimetry in presence of NADP+
T1 sequence (whole entry): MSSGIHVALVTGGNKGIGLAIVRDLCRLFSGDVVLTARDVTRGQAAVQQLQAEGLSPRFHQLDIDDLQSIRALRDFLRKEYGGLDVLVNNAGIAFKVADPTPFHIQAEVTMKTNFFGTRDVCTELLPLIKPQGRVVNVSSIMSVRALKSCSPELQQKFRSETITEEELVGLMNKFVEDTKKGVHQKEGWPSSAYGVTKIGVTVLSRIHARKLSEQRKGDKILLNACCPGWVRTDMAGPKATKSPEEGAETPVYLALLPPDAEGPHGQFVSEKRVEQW
Procedure, shortened: (§1)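 Thermal-shift (DSF) binding assay with purified recombinant catalytic domains or proteins carrying an N- or C-terminal His6 tag or GST fusion. Purity was >95% by SDS/PAGE and identity was confirmed by MS. Protein was at 2 µM final in 10 mM HEPES pH 7.5 and 150 mM NaCl. Tm shift is reported, with 2 °C as the threshold for binding.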

[2] = target: T2, Carbonyl reductase [NADPH] 3 (Homo sapiens) (UniProt O75828); assay: Binding affinity to human recombinant carbonyl reductase 3 expressed in Escherichia coli assessed as thermal shift by differential scanning fluorimetry in presence of NADP+; procedure, shortened: as §1
T2 sequence (whole entry): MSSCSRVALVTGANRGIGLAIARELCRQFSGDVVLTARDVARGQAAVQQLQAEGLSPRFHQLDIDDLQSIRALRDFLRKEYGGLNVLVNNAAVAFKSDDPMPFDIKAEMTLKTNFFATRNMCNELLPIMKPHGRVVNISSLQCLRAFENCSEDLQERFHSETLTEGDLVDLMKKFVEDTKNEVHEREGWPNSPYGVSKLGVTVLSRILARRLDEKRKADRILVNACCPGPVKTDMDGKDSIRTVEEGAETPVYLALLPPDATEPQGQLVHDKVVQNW

[3] = target: T1, Carbonyl reductase [NADPH] 1 (Homo sapiens); assay: Binding affinity to human recombinant carbonyl reductase 1 expressed in Escherichia coli assessed as NADPH oxidation at 200 uM relative to isatin
Procedure, shortened: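 Substrate test used 200 nM purified CBR1 and 200 µM NADPH, injected onto compound at 200 µM in 50 mM sodium phosphate pH 6.8 with 1 mM MgCl2. NADPH oxidation was read as the fluorescence decrease at 460 nm (excitation 355 nm). Rate came from linear regression after normalizing to the fluorescence rise on injection. Run in triplicate and expressed as % of the isatin rate.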

[4] = target: T2, Carbonyl reductase [NADPH] 3 (Homo sapiens); assay: Binding affinity to human recombinant carbonyl reductase 3 expressed in Escherichia coli assessed as thermal shift by differential scanning fluorimetry in presence of NADPH; procedure, shortened: as §1
[5] = target: T1, Carbonyl reductase [NADPH] 1 (Homo sapiens); assay: Binding affinity to human recombinant carbonyl reductase 1 expressed in Escherichia coli assessed as thermal shift by differential scanning fluorimetry in presence of NADPH; procedure, shortened: as §1
[6] = target: T1, Carbonyl reductase [NADPH] 1 (Homo sapiens); assay: Binding affinity to human recombinant carbonyl reductase 1 expressed in Escherichia coli assessed as thermal shift by differential scanning fluorimetry in absence of cofactor; procedure, shortened: as §1
[7] = target: T2, Carbonyl reductase [NADPH] 3 (Homo sapiens); assay: Binding affinity to human recombinant carbonyl reductase 3 expressed in Escherichia coli assessed as thermal shift by differential scanning fluorimetry in absence of cofactor; procedure, shortened: as §1
[8] = target: T3, Carbonyl reductase [NADPH] 1 (Homo sapiens, UniProt P16152); assay: Binding affinity to human recombinant carbonyl reductase 1 expressed in Escherichia coli assessed as NADPH oxidation using isatin as substrate
T3 sequence (P16152 whole entry): T1 sequence (whole entry)
Procedure, shortened: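 Purified recombinant CBR1 (200 nM) and NADPH were added to compound in 50 mM sodium phosphate, pH 6.8, 1 mM MgCl2. NADPH oxidation was followed as the fluorescence decrease at 460 nm (excitation 355 nm). Rates came from linear regression after normalising to the fluorescence rise at injection. Compounds were titrated at two isatin levels, with no-protein background subtracted. Sigmoidal fit gave IC50, then Ki from the isatin concentration.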

SMILES | Tm [1] [°C] | Tm [2] [°C] | Activity [3] [%] | Tm [4] [°C] | Tm [5] [°C] | Tm [6] [°C] | Tm [7] [°C] | IC50 [8] [nM] | Ki [8] [nM]
COc1cc(O)c2c(c1)oc(=O)c1c3cc(O)c(O)cc3oc21 [WEDELOLACTONE] | 5.1 | < 2 | 5.8 | < 2 | < 2 | 2 | < 2 | 3780 | 600
COc1ccc(-c2coc3cc(O)cc(O)c3c2=O)cc1 [BIOCHANIN] | 2.7 | < 2 | 9.3 | < 2 | < 2 | < 2 | < 2 | 12700 | 2030
O=C1C[C@@H](c2ccc(O)cc2)Oc2cc(O)cc(O)c21 [NARINGENIN] | 2.3 | < 2 | 4.7 | < 2 | < 2 | < 2 | < 2 | 21500 | 3430
O=c1c(-c2ccc(O)cc2)coc2cc(O)cc(O)c12 | < 2 | < 2 | – | < 2 | < 2 | < 2 | < 2 | – | –
O=c1c(O)c(-c2ccc(O)c(O)c2)oc2cc(O)cc(O)c12 | < 2 | < 2 | – | < 2 | < 2 | < 2 | < 2 | – | –
Oc1cc(Cl)ccc1Oc1ccc(Cl)cc1Cl [TRICLOSAN] | 3.4 | < 2 | – | < 2 | < 2 | < 2 | < 2 | 400 | 60
O=c1cc(-c2ccccc2)oc2cc(O)cc(O)c12 [CHRYSIN] | 4.6 | < 2 | 16.3 | < 2 | < 2 | < 2 | < 2 | 670 | 110

Reference: ChEMBL document CHEMBL1140872, “Discovery of a potent and selective inhibitor for human carbonyl reductase 1 from propionate scanning applied to the macrolide zearalenone” (Bioorg Med Chem, 2009)
